High-throughput results deposited in PubChem BioAssay by The Scripps Research Institute Molecular Screening Center.
SIAE inh: blocks human sialic acid acetylesterase | Q9HAT2 | 0.69% of 370,000 active | inhibition, % at 9.66 µM | SIAE FP-Rh probe binding, fluorescence polarization;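 active = inhibition above a cutoff: mean of compounds within the control limits plus 3 SD of those, cut at about 17% in these data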;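 note: 0% = plate median of compound wells and 100% = probe without SIAE protein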
TCR-CD3 inh: human TCR-CD3 binding inhibition; TAMRA-labeled TCR probe fluorescence, biochemical; inhibition, % at 9.4 µM; 0.37% of 360,000 active; AID 651800; in the data active = inhibition above about 19%;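 note: recombinant mutant TCR 2C K166C tagged with TAMRA read by polarization; 0% = receptor in buffer alone and 100% = receptor with positive control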
PRMT1 FP inh: blocks human protein arginine methyltransferase 1; Q99873; recombinant PRMT1, activity-based probe fluorescence polarization; inhibition, % at 2.79 µM; 1.3% of 370,000 active; AID 652257;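 active = inhibition above about 21% made by adding two undisclosed values, limit read from the data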
Target sequence (Q99873 whole entry, looked up): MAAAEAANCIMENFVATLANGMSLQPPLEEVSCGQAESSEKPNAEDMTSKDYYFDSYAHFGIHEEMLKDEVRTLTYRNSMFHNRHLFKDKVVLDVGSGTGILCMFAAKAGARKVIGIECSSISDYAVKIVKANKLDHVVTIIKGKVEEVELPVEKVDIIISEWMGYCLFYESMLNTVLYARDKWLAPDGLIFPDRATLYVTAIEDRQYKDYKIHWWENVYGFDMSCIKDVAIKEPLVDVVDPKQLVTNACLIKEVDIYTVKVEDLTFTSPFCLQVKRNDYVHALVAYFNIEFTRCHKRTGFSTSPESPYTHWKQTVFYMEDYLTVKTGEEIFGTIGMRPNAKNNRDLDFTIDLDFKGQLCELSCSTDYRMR
rCAG RNA binder: r(CAG) repeat RNA binding; TO-PRO-1 dye displacement fluorescence; inhibition, % at 3 µM; 1.3% of 370,000 active;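 active = inhibition above the plate cutoff, the mean of all test compounds on that plate plus 3 SD, cut at about 35% in these data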;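 note: 0% = DMSO alone and 100% = 100 µM mitoxantrone as full dye displacement; higher means more dye released from RNA so lower well fluorescence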
ABHD4 inh: inhibitors of mouse ABHD4. Q8VD66. purified mABHD4, FP-Rh probe fluorescence polarization. inhibition, % at 8.92 µM. 0.54% of 370,000 active. AID 720543;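 active = inhibition exceeding the mean over every tested compound plus 3 SD, cut at about 30% in these data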;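 note: 0% = plate median of compound wells and 100% = S159A mutant with DMSO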
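Test system: mABHD4 protein; Read-out basis: % inhibition; Incubation: 45 min + 60 min at 25 °C; Repeats: single replicate; Technique: fluorescence polarization with parallel and perpendicular emission, 525/598 nm; Compound: 8.92 µM, single dose; Benchmarks: full inhibition S159A mutant plus DMSO, zero as sample-well median.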
PRMT1 confirm: confirmation of human PRMT1 inhibitors; AID 687036; shares compounds with PRMT1 FP inh; inhibition, % at 2.79 µM; 42% of 3,300 active; recombinant His-PRMT1, activity-based probe fluorescence polarization;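 active = mean inhibition across replicates above the hit cutoff derived for the earlier primary screen, cut at about 22% in these data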
* = called active by the depositor; / = no result given. Rows were chosen to be rich in hits. Some 3.3% of all compounds tested hit in one or more screens of this group.

SMILES	SIAE inh	TCR-CD3 inh	PRMT1 FP inh	rCAG RNA binder	ABHD4 inh	PRMT1 confirm
COc1c(O)cccc1[C@@H](O)C1CCN(CCc2ccc(F)cc2)CC1	-3.7	-13.0	35.8*	-48.6	8.2	-1.6
Cc1[nH]c(=S)c(C#N)c(C)c1C(=O)Nc1ccccc1	0.8	0.9	33.1*	7.7	9.5	12.7
CCOc1ccc(N2C(=O)CC(NC3CCN(C(=O)c4ccc(F)cc4)CC3)C2=O)cc1 (stereo unspecified)	4.3	-3.1	53.0*	-4.8	-0.5	4.6
CCOC(=O)Cn1cc(CN2C(C(=O)OC)CN(Cc3ccc(F)cc3)CCS2(=O)=O)nn1 (stereo unspecified)	-0.4	/	2.0	-0.9	-2.3	/
COc1ccc(CNCC#Cc2cccnc2)c(OC)c1	6.3	/	0.9	2.8	3.7	/
O=C1C(Cl)=C(Nc2ccccc2O)C(=O)N1CCc1ccccc1	-5.5	5.0	29.6*	10.2	20.9	53.5*
CC(C)CN1C(=O)C[C@@]2(C(=O)N(C)c3ccc(NS(=O)(=O)C4CC4)cc32)C1c1ccccc1 (stereo partly specified)	-5.9	/	-0.1	2.8	-1.2	/
Cc1cc(C)n(CCc2nc(-c3ccco3)cs2)n1	6.7	11.1	40.1*	10.6	3.9	57.3*
COc1ccc(N2C(=O)CC(Sc3nnnn3-c3ccc(F)cc3)C2=O)cc1 (stereo unspecified)	1.8	-1.3	50.7*	5.8	1.3	64.2*
CCOC(=O)CC[C@H]1CC[C@]2(CCCN(C(=O)c3ccno3)C2)O1	-2.5	/	3.0	0.5	4.5	/
NC(=N\N=Cc1ccccc1)/C(N)=N/N=Cc1ccccc1	-1.5	-5.7	1.9	-0.5	-0.5	/
COc1ccc(Cc2c(-c3ccco3)nc3ccc(Cl)cn23)c(C)c1	2.6	2.2	27.3*	21.7	10.2	14.9
Cc1ccc(S(=O)c2ccc([N+](=O)[O-])c3nonc23)cc1 (stereo unspecified)	-12.2	-3.2	57.8*	63.4*	44.3*	106.2*
COc1ccccc1N1CCN(C(=O)Cc2ccc(Cl)cc2)CC1	1.5	-6.5	7.6	-5.7	-6.9	/
CCOc1ccccc1NC(=O)c1c(NC(=O)CCC(=O)O)sc2c1CCCCC2	3.6	1.2	25.4*	26.5	1.8	-3.7
CCn1nc(C)cc1-c1nnc(Sc2ncc([N+](=O)[O-])s2)n1C	1.6	0.2	54.8*	1.0	2.1	62.6*
C[C@H]1[C@@H](NC(=O)c2ccc(Cl)cc2)CC[C@@]23CCCN2C(=O)CCC[C@@H]13	7.7	/	1.8	/	1.5	/
O=C(/C=C/c1ccco1)Nc1ccccc1C(=O)Nc1cccc(C(=O)O)c1	0.2	1.5	25.2*	26.6	-17.0	-1.6
O=[N+]([O-])c1ccc(Nc2ccccn2)c([N+](=O)[O-])c1	1.7	6.5	-1.7	2.1	-0.9	/
Cc1ccc(S(=O)(=O)NN2C(=O)/C(=C/c3cccnc3)SC2=S)cc1	6.3	-3.1	30.5*	24.2	6.0	12.8
CC(C)Oc1ccc(Br)cc1/C=N\NC(N)=S	9.8	8.3	38.9*	-1.0	-13.3	11.4
CCOc1ccc(-n2c(COc3ccccc3)nnc2SCC(=O)Nc2ccc(OCc3ccccc3)cc2)cc1	-1.8	/	-3.8	10.0	-5.6	/
CC(=NNC(=S)N1CC2CCC(CC2)C1)c1ccncn1	2.7	-5.0	27.2*	1.5	7.5	1.8
O=C(NNC(=O)c1cccc2ccccc12)c1ccc(-c2ccccc2)cc1	1.1	-0.5	-0.6	5.8	4.0	/
C[n+]1c(-c2ccccc2)sc([S-])c1-c1ccccc1	-2.5	-10.0	50.8*	1.8	-4.3	20.0
SMILES	SIAE inh	TCR-CD3 inh	PRMT1 FP inh	rCAG RNA binder	ABHD4 inh	PRMT1 confirm
C#CCNC(=O)C[C@H]1C[C@@]2(C(=O)OC)C(=C[C@H](C(C)(C)C)O[C@@H]2C)N(Cc2cccc3ccccc23)C1=O	-2.5	/	-0.1	3.8	-6.8	/
NC(=O)CCC(NC(=O)c1ccc(Cl)cc1)C(=O)O (stereo unspecified)	4.6	0.8	51.6*	2.1	6.5	-7.3
CCOC(=O)N(C)OC(=O)Nc1ccc(Cl)c(Cl)c1	-6.8	-4.8	35.3*	1.3	-6.0	35.9*
COc1cccc(CNC(=O)[C@@H]2CCCN2C(=O)[C@@H]2CCCN2C(=O)c2ccc(Cl)cc2)c1	-0.5	6.0	3.2	-1.7	-1.8	/
Cc1ccc(-n2c(-c3ccccc3)c[nH]c2=S)cc1	10.6	5.9	17.4	3.0	4.7	/
CC1CCC2(CC1)CCN(CCCOC(=O)NCc1ccc(Cl)cc1)C2=O (stereo unspecified)	-2.3	/	1.7	-0.5	-2.1	/
O=C(CN1CCN(c2ccc(O)cc2)CC1)NCC(=O)Nc1ccc(F)c(F)c1F	8.8	-0.4	36.5*	8.2	24.0	1.7
CCCCC#CC(CC)NCc1ccc(OC)cc1OC (stereo unspecified)	-2.9	/	0.2	/	1.5	/
COc1ccccc1-n1c(SC)nc(O)cc1=O	-5.8	-0.7	24.8*	7.4	10.6	5.1
COc1cc2ccc(=O)oc2c(O[C@@H]2O[C@H](CO)[C@@H](O)[C@H](O)[C@H]2O)c1O	9.2	5.9	-0.4	-0.5	2.6	/
CC(=O)Nc1cccc(N2C(=O)CC(N3CCC(C(=O)N4CCCCC4)CC3)C2=O)c1 (stereo unspecified)	-3.5	-2.6	79.4*	-1.9	1.6	1.5
COC(=O)[C@]12C[C@H](CC(=O)NCC3CCCCC3)C(=O)N(Cc3cccc4ccccc34)C1=C[C@H](COCc1ccccc1)O[C@@H]2C	1.0	/	-2.0	8.7	-3.3	/
CCOC(=O)c1c(C)[nH]c(O)c1C=Nc1ccc(C(F)(F)F)cc1	5.0	-4.6	28.8*	0.2	11.3	14.4
O=C1[C@H]2C[C@@]3(n4ccc5ccccc54)c4ccccc4N(S(=O)(=O)c4ccccc4)[C@H]3N2C(=O)CN1Cc1ccccc1	-5.8	/	-3.1	9.8	-10.5	/
COC(=O)[C@H](CC(C)C)N(Cc1cn(Cc2ccc(C)cc2)nn1)S(=O)(=O)c1ccccc1Br	-6.8	/	1.9	2.4	-1.2	/
NC(=O)c1ccc(SCC(=O)OCC(=O)NCc2cccs2)c([N+](=O)[O-])c1	-17.2	9.0	44.9*	0.1	-6.4	-4.1
O=S(=O)(c1ccccc1F)N1CCN(Cc2cc3c(cc2O)OCO3)CC1	5.2	0.5	25.2*	2.3	5.8	12.0
O=C1Nc2ccccc2C1Cc1ccccc1 (stereo unspecified)	-3.4	-2.3	0.0	2.0	-1.0	/
CCN(CC)C(=O)C1=C(C)N(CCC2=CCCCC2)C(=O)C(CC(=O)NCCCCc2ccccc2)C1 (stereo unspecified)	-0.8	-3.1	-4.6	1.8	-1.8	/
